Results from ChEMBL document CHEMBL4513216, “Probing the Open Global Health Chemical Diversity Library for Multistage-Active Starting Points for Next-Generation Antimalarials” (ACS Infect Dis, 2020).

experiment: Toxicity liver stage against HepG2, at 10uM; assay type: cell-based; set-up: test concentration 10 uM, cell line HepG2-A16-CD81EGFP; conditions: human, HepG2-A16-CD81EGFP cells; read-out: INHIBITION
Procedure, shortened: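 Uninfected HepG2-A16-CD81EGFP cells, 3 × 10^3 per well, 1536-well, plated on prespotted compound at 10 μM final, parasite-free screening media added to match infected plates; puromycin 10 μM positive, DMSO 0.5% negative; run in parallel with 48 h PbLuc assay at 37 °C, 5% CO2; viability by CellTiter-Glo luminescence, normalized to controls.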

Structure (SMILES)	cytotoxicity at 10 µM
CCNC(=O)Cc1ccc(-c2cccc3c2CCNC3)cc1	13.6%
Cc1ccc(N(C)[C@@H]2CC[C@@H]3CN(C(=O)C4CCOCC4)C[C@@H]32)nn1	-4.43%
COc1ccnc(N2CCN(C(=O)c3ccc(Cl)o3)CC2)n1	-19.2%
Cc1cc(N2CCN(C(=O)CCc3scnc3C)CC2)nc(N)n1	-49.2%
Cc1cc2ccccc2n1CCC(=O)N1CCC[C@H]1C(N)=O	-0.338%
CCN(Cc1nc2c(cnn2C)c(=O)[nH]1)c1cc(C)ccc1C	-11.3%
Cc1nc(NCc2ccc(F)cc2)cc(C2CCCN2)n1 (stereo not given)	-3.27%
Cc1cccc(CNc2cncc(-n3cccn3)n2)c1	-7.09%
COc1ccc(S(=O)(=O)NCC(O)c2sccc2C)cc1C (stereo not given)	1.69%
CCNC(=O)[C@@H]1C[C@H](NC(=O)c2cncnc2C)CN1Cc1ccsc1	2.12%
COCc1ccc(C(=O)N(CCC#N)Cc2ccccn2)cc1	14%
O=C(Cn1c(=O)n(Cc2ccco2)c2ncccc21)Nc1ccccn1	0.822%
Cc1nc2n(n1)CC(NCc1cc(Cl)c3c(c1)OCCCO3)CC2 (stereo not given)	-4.15%
Cc1ccc(CN(C)C(=O)CNC(=O)N2CCc3ccccc3C2)o1	5.95%
Cc1ccc(N2CCCC3(COCCN(c4ccccn4)C3)C2)nn1 (stereo not given)	-119%
CN1CCCCC1c1ncc2c(n1)CCN(Cc1ccc(F)cc1)C2 (stereo not given)	-17.6%
CCOCCCNc1nc2c(s1)c(C)nn2C	1.54%
CN(Cc1cnn(C)c1)c1nccc(-c2cc(C(=O)O)ccn2)n1	-7.33%
Cn1ccnc1CN1CCN(Cc2noc(C3CC3)n2)CC1	-1.85%
CCOc1cc(CNC(C)c2sccc2C)ccn1 (stereo not given)	-8.14%
Cc1ccccc1SC1CCN(C(=O)CCCS(N)(=O)=O)CC1	-7.76%
Cc1ccc(OC2(C(=O)O)CCN(C(=O)c3ccsc3)CC2)cn1	-4.09%
COc1c(CNC2CCN(CC(=O)NC3CC3)CC2)c(C)nn1C	7.76%
O=C(c1ccc2ccccc2c1)C1CCCN(C(=O)Cn2cnnn2)C1 (stereo not given)	1.54%
Fc1cccc(CN2CCO[C@H]3[C@@H](OCc4ccccn4)CC[C@@H]32)c1	-0.902%
OC(CN1CCN(Cc2ccc(F)c(F)c2)CC1)C1CC1 (stereo not given)	-22.2%
COCCNC(=O)Cc1cnc(-n2cccc2)s1	-3.35%
CSc1ccc(CNC(c2ccccc2F)c2nccn2C)cc1 (stereo not given)	1.75%

Structure (SMILES)	cytotoxicity at 10 µM
O=C(c1ccccn1)N1CCC(c2nc(O)cc(-c3ccncc3)n2)C1 (stereo not given)	-4.7%
Cc1nc2[nH]cnc(NCCN3CCOCC3)c-2n1	3.22%
c1ccc(CN2CCCC3(CCN(Cc4cccs4)C3)C2)nc1 (stereo not given)	-8.75%
COC(=O)c1cccn1C1CCN(Cc2cccnc2)CC1	-25.6%
CCNC(=O)N1CC[C@H]2CC(=O)N(CCN3CCNC3=O)CC[C@H]2C1	2.22%
Cn1c(CN2CCCC2c2noc(C3CC3)n2)cc(=O)n(C)c1=O (stereo not given)	4.04%
CCOC(=O)C1CCCN(Cc2c[nH]nc2-c2cc3ccccc3o2)C1 (stereo not given)	3.16%
COc1cccc(CSC=C2Nc3ccccc3S(=O)(=O)N2)c1	3.7%
O=C(CO)N1CCC2(CC1)CC(=O)N(Cc1cc(F)cc(F)c1)C2	9.92%
CC(C)n1cnc(-c2nc(C(=O)N3CCCC3)c3ccccn23)c1	6.47%
COCCN1C(=O)[C@]2(CC[C@@H]3CN(C(=O)NCC(C)C)C[C@@H]32)N=C1C	-11.8%
NC(=O)c1cc(C2CCCN(Cc3ccc4c(c3)OCCO4)C2)n[nH]1 (stereo not given)	-7%
Cc1cc(CN(C)C(=O)NC2CCCC2)no1	-5.85%
CNC(=O)c1cccc(CNC2CCCSc3ccccc32)c1 (stereo not given)	-2.64%
Cc1cc(C)nc(C2CCN(C(=O)c3cnco3)C2)n1 (stereo not given)	-4.22%
Cc1ncccc1Oc1cncc(C2CCCN2Cc2cncn2C)n1 (stereo not given)	-32.8%
Cc1cc(C(=O)NCc2ccnc(OCC(F)(F)F)c2)no1	-7.98%
CC1c2ncc(COCC3CC3)n2CCN1C(=O)c1ccnn1C (stereo not given)	4.68%
CC(C)c1nc2n(n1)CC(NCCc1cccs1)CC2 (stereo not given)	-5.71%
CC(C)CSCCN1CCCN(S(C)(=O)=O)CC1	-8.17%
Cn1cc(CCC(=O)NC(c2ccc(F)cc2)C(F)(F)F)cn1 (stereo not given)	1.68%
O=C(Cc1ccncc1)N1C[C@@H]2CC[C@H]1CN(Cc1cccnc1)C2	2.89%
Cc1cc(N2CCCC(c3nccnc3N(C)C)C2)ncn1 (stereo not given)	-1.77%
COc1ccc(CNCC(C)Oc2ccccn2)cc1 (stereo not given)	-2.7%
O=C(c1ccc(Br)cc1F)N1CCc2ccncc21	-1.16%
Cc1c(C(=O)NS(=O)(=O)c2ccsc2)cnn1CC(C)C	11.6%
COCCOc1cccc(CNC(=O)CN2CCN(C)CC2C)c1 (stereo not given)	-4.07%
